Assay results from ChEMBL document CHEMBL1124792, “Synthesis and structure-activity relationships of 5-substituted 6,8-difluoroquinolones, including sparfloxacin, a new quinolone antibacterial agent with improved potency” (1990).
Converted amounts (≈) assume the structure as drawn.

Legend:
Type in all cases: functional
Escherichia coli [1] = test: In vitro antibacterial activity against Escherichia coli NIHJ JC-2
Procedure, shortened: (§1)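 Two-fold agar dilution MIC on Mueller-Hinton agar (pH 7.4), following the Japan Society of Chemotherapy MIC Committee method. Inoculum was about 10⁶ CFU, and growth was read after 20 h at 37 °C. MIC is reported in µg/mL.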

Staphylococcus aureus [2] = test: In vitro antibacterial activity against Staphylococcus aureus 209P JC-1; procedure, shortened: as §1
Pseudomonas aeruginosa [3] = test: In vitro antibacterial activity against Pseudomonas aeruginosa 12; procedure, shortened: as §1
Enterobacter cloacae = test: In vitro antibacterial activity against Enterobacter cloacae 963
Escherichia coli [4] = test: In vitro antibacterial activity against Escherichia coli P-5101; procedure, shortened: as §1
Pseudomonas aeruginosa [5] = test: In vitro antibacterial activity against Pseudomonas aeruginosa IFO 3445; procedure, shortened: as §1
Enterococcus faecalis = test: In vitro antibacterial activity against Streptococcus faecalis 2473; procedure, shortened: as §1
Staphylococcus aureus [6] = test: In vitro antibacterial activity against Staphylococcus aureus 50774; procedure, shortened: as §1
Mus musculus [7] = organism: Mus musculus; test: Oral efficacy against Pseudomonas aeruginosa 12 on Systemic Infections in Mice
Procedure, shortened: (§2)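 Groups of at least 10 male Std-ddY mice (20 ± 2 g) were infected ip, with S. pyogenes A65 at 3×10^7 cells or P. aeruginosa 12 at 4×10^3 cells. Compounds were suspended in 0.2% sodium carboxymethylcellulose and given orally at 0 and 6 h postinfection. The result is reported as ED50 in mg/kg.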

[8] = system: Staphylococcus epidermidis; test: In vitro antibacterial activity against […] 8; procedure, shortened: as §1
Moraxella bovis = test: In vitro antibacterial activity against glucose nonfermenter Moraxella bovis P-7101; procedure, shortened: as §1
Mus musculus [9] = organism: Mus musculus; test: Oral efficacy against Streptococcus pyogenes A65 on Systemic Infections in Mice; procedure, shortened: as §2
Klebsiella pneumoniae = test: In vitro antibacterial activity against Klebsiella pneumoniae 13; procedure, shortened: as §1
Serratia marcescens = test: In vitro antibacterial activity against Serratia marcescens S-9
Procedure, shortened: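 MIC (µg/mL) by 2-fold agar dilution on Mueller-Hinton agar (pH 7.4), following the Japan Society of Chemotherapy MIC Committee method. Inoculum of about 10⁶ CFU. Growth was read after 20 h at 37 °C.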

Streptococcus pyogenes = test: In vitro antibacterial activity against Streptococcus pyogenes A65; procedure, shortened: as §1

Structure (SMILES) | MIC (Escherichia coli [1]) | MIC (Staphylococcus aureus [2]) | MIC (Pseudomonas aeruginosa [3]) | MIC (Enterobacter cloacae) | MIC (Escherichia coli [4]) | MIC (Pseudomonas aeruginosa [5]) | MIC (Enterococcus faecalis) | MIC (Staphylococcus aureus [6]) | ED50 (Mus musculus [7]) | MIC [8] | MIC (Moraxella bovis) | ED50 (Mus musculus [9]) | MIC (Klebsiella pneumoniae) | MIC (Serratia marcescens) | MIC (Streptococcus pyogenes)
CN1CCN(c2c(F)c(Br)c3c(=O)c(C(=O)O)cn(C4CC4)c3c2F)CC1 | 0.05 µg/mL (≈ 0.113 µM) | 0.39 µg/mL (≈ 0.882 µM) | 0.78 µg/mL (≈ 1.76 µM) | – | – | – | – | – | – | – | – | – | – | – | –
Nc1c(F)c(N2CCNC(CO)C2)c(F)c2c1c(=O)c(C(=O)O)cn2C1CC1 (configuration not stated) | 0.025 µg/mL (≈ 0.0634 µM) | 0.05 µg/mL (≈ 0.127 µM) | 0.2 µg/mL (≈ 0.507 µM) | – | – | – | – | – | – | – | – | – | – | – | –
CN1CCN(c2c(F)cc3c(=O)c(C(=O)O)cn(C4CC4)c3c2F)CC1 | 0.025 µg/mL (≈ 0.0688 µM) | 0.2 µg/mL (≈ 0.55 µM) | 0.39 µg/mL (≈ 1.07 µM) | 0.05 µg/mL (≈ 0.138 µM) | 0.0125 µg/mL (≈ 0.0344 µM) | 0.78 µg/mL (≈ 2.15 µM) | 0.78 µg/mL (≈ 2.15 µM) | 0.1 µg/mL (≈ 0.275 µM) | 2.18 mg/kg | 0.1 µg/mL (≈ 0.275 µM) | 0.78 µg/mL (≈ 2.15 µM) | 8.84 mg/kg | 0.05 µg/mL (≈ 0.138 µM) | 0.1 µg/mL (≈ 0.275 µM) | 0.39 µg/mL (≈ 1.07 µM)
CC1COc2c(N3CCN(C)CC3)c(F)cc3c(=O)c(C(=O)O)cn1c23 (configuration not stated) [OFLOXACIN] | – | 0.78 µg/mL (≈ 2.16 µM) | – | 0.1 µg/mL (≈ 0.277 µM) | 0.05 µg/mL (≈ 0.138 µM) | 1.56 µg/mL (≈ 4.32 µM) | 1.56 µg/mL (≈ 4.32 µM) | 0.2 µg/mL (≈ 0.553 µM) | 6.62 mg/kg | 0.2 µg/mL (≈ 0.553 µM) | 1.56 µg/mL (≈ 4.32 µM) | 10.8 mg/kg | 0.1 µg/mL (≈ 0.277 µM) | 0.2 µg/mL (≈ 0.553 µM) | 0.39 µg/mL (≈ 1.08 µM)
CN1CCN(c2c(F)c(-n3cccc3)c3c(=O)c(C(=O)O)cn(C4CC4)c3c2F)CC1 | 0.39 µg/mL (≈ 0.91 µM) | 3.13 µg/mL (≈ 7.31 µM) | 12.5 µg/mL (≈ 29.2 µM) | – | – | – | – | – | – | – | – | – | – | – | –
CN1CCN(c2c(F)c(NCc3ccccc3)c3c(=O)c(C(=O)O)cn(C4CC4)c3c2F)CC1 | 0.78 µg/mL (≈ 1.66 µM) | 0.78 µg/mL (≈ 1.66 µM) | 3.13 µg/mL (≈ 6.68 µM) | – | – | – | – | – | – | – | – | – | – | – | –
O=C(O)c1cn(C2CC2)c2cc(N3CCNCC3)c(F)cc2c1=O [CIPROFLOXACIN] | – | 0.1 µg/mL (≈ 0.302 µM) | – | – | 0.0063 µg/mL (≈ 0.019 µM) | 0.2 µg/mL (≈ 0.604 µM) | 1.56 µg/mL (≈ 4.71 µM) | 0.2 µg/mL (≈ 0.604 µM) | 2.78 mg/kg | 0.1 µg/mL (≈ 0.302 µM) | 3.13 µg/mL (≈ 9.45 µM) | 23.9 mg/kg | 0.025 µg/mL (≈ 0.0754 µM) | 0.05 µg/mL (≈ 0.151 µM) | 0.2 µg/mL (≈ 0.604 µM)
O=C(O)c1cn(C2CC2)c2c(F)c(N3CCNCC3)c(F)cc2c1=O | – | – | 0.05 µg/mL (≈ 0.143 µM) | 0.025 µg/mL (≈ 0.0716 µM) | 0.0031 µg/mL (≈ 0.00887 µM) | 0.2 µg/mL (≈ 0.573 µM) | 0.78 µg/mL (≈ 2.23 µM) | 0.05 µg/mL (≈ 0.143 µM) | 1.22 mg/kg | 0.025 µg/mL (≈ 0.0716 µM) | 0.39 µg/mL (≈ 1.12 µM) | 20.5 mg/kg | 0.0125 µg/mL (≈ 0.0358 µM) | 0.025 µg/mL (≈ 0.0716 µM) | 0.2 µg/mL (≈ 0.573 µM)
O=C(O)c1cn(C2CC2)c2c(F)c(N3CCNCC3)c(F)c(O)c2c1=O | 0.025 µg/mL (≈ 0.0684 µM) | 0.2 µg/mL (≈ 0.547 µM) | 0.39 µg/mL (≈ 1.07 µM) | – | – | – | – | – | – | – | – | – | – | – | –
C[C@@H]1CN(c2c(F)c(F)c3c(=O)c(C(=O)O)cn(C4CC4)c3c2F)C[C@H](C)N1 [ORBIFLOXACIN] | 0.05 µg/mL (≈ 0.126 µM) | 0.39 µg/mL (≈ 0.986 µM) | 1.56 µg/mL (≈ 3.95 µM) | – | – | – | – | – | – | – | – | – | – | – | –
Nc1c(F)c(N2CCNCC2)c(F)c2c1c(=O)c(C(=O)O)cn2C1CC1 | 0.0063 µg/mL (≈ 0.0173 µM) | 0.05 µg/mL (≈ 0.137 µM) | 0.1 µg/mL (≈ 0.274 µM) | 0.0125 µg/mL (≈ 0.0343 µM) | 0.0063 µg/mL (≈ 0.0173 µM) | 0.39 µg/mL (≈ 1.07 µM) | 0.39 µg/mL (≈ 1.07 µM) | 0.05 µg/mL (≈ 0.137 µM) | 1.56 mg/kg | 0.05 µg/mL (≈ 0.137 µM) | 0.39 µg/mL (≈ 1.07 µM) | 170 mg/kg | 0.025 µg/mL (≈ 0.0686 µM) | 0.05 µg/mL (≈ 0.137 µM) | 0.2 µg/mL (≈ 0.549 µM)
O=C(O)c1cn(C2CC2)c2c(F)c(N3CCNCC3)c(F)c(F)c2c1=O | 0.0125 µg/mL (≈ 0.034 µM) | 0.2 µg/mL (≈ 0.544 µM) | 0.39 µg/mL (≈ 1.06 µM) | 0.025 µg/mL (≈ 0.0681 µM) | 0.0125 µg/mL (≈ 0.034 µM) | 0.78 µg/mL (≈ 2.12 µM) | 3.13 µg/mL (≈ 8.52 µM) | 0.39 µg/mL (≈ 1.06 µM) | 3.87 mg/kg | 0.2 µg/mL (≈ 0.544 µM) | 3.13 µg/mL (≈ 8.52 µM) | 25 mg/kg | 0.05 µg/mL (≈ 0.136 µM) | 0.1 µg/mL (≈ 0.272 µM) | 3.13 µg/mL (≈ 8.52 µM)
C[C@@H]1CN(c2c(F)cc3c(=O)c(C(=O)O)cn(C4CC4)c3c2F)C[C@H](C)N1 | 0.1 µg/mL (≈ 0.265 µM) | 0.39 µg/mL (≈ 1.03 µM) | 0.39 µg/mL (≈ 1.03 µM) | 0.05 µg/mL (≈ 0.132 µM) | 0.0063 µg/mL (≈ 0.0167 µM) | 0.39 µg/mL (≈ 1.03 µM) | 1.56 µg/mL (≈ 4.13 µM) | – | 1.41 mg/kg | – | 0.78 µg/mL (≈ 2.07 µM) | 8.64 mg/kg | 0.05 µg/mL (≈ 0.132 µM) | 0.2 µg/mL (≈ 0.53 µM) | 0.39 µg/mL (≈ 1.03 µM)
CC1CNCCN1c1c(F)c(N)c2c(=O)c(C(=O)O)cn(C3CC3)c2c1F (configuration not stated) | 0.05 µg/mL (≈ 0.132 µM) | 0.2 µg/mL (≈ 0.529 µM) | 0.78 µg/mL (≈ 2.06 µM) | – | – | – | – | – | – | – | – | – | – | – | –
CC1CN(c2c(F)c(N)c3c(=O)c(C(=O)O)cn(C4CC4)c3c2F)CCN1C (configuration not stated) | 0.0063 µg/mL (≈ 0.0161 µM) | 0.05 µg/mL (≈ 0.127 µM) | 0.39 µg/mL (≈ 0.994 µM) | – | – | – | – | – | – | – | – | – | – | – | –
CN(C)CC1CN(c2c(F)c(N)c3c(=O)c(C(=O)O)cn(C4CC4)c3c2F)CCN1 (configuration not stated) | 0.1 µg/mL (≈ 0.237 µM) | 0.05 µg/mL (≈ 0.119 µM) | 1.56 µg/mL (≈ 3.7 µM) | – | – | – | – | – | – | – | – | – | – | – | –
CN1CCN(c2c(F)c(NCCO)c3c(=O)c(C(=O)O)cn(C4CC4)c3c2F)CC1 | 0.05 µg/mL (≈ 0.118 µM) | 0.39 µg/mL (≈ 0.923 µM) | 0.78 µg/mL (≈ 1.85 µM) | – | – | – | – | – | – | – | – | – | – | – | –
C[C@@H]1NCCN(c2c(F)c(N)c3c(=O)c(C(=O)O)cn(C4CC4)c3c2F)[C@@H]1C (relative stereo) | 0.0125 µg/mL (≈ 0.0319 µM) | 0.025 µg/mL (≈ 0.0637 µM) | 0.78 µg/mL (≈ 1.99 µM) | – | – | – | – | – | – | – | – | – | – | – | –
CN1CCN(c2c(F)c(N)c3c(=O)c(C(=O)O)cn(C4CC4)c3c2F)CC1 | 0.0125 µg/mL (≈ 0.033 µM) | 0.1 µg/mL (≈ 0.264 µM) | 0.2 µg/mL (≈ 0.529 µM) | 0.025 µg/mL (≈ 0.0661 µM) | 0.0125 µg/mL (≈ 0.033 µM) | 1.56 µg/mL (≈ 4.12 µM) | 0.78 µg/mL (≈ 2.06 µM) | 0.05 µg/mL (≈ 0.132 µM) | 2.18 mg/kg | 0.05 µg/mL (≈ 0.132 µM) | 0.39 µg/mL (≈ 1.03 µM) | 22.9 mg/kg | 0.05 µg/mL (≈ 0.132 µM) | 0.1 µg/mL (≈ 0.264 µM) | 0.39 µg/mL (≈ 1.03 µM)
CN1CCN(c2c(F)c(Cl)c3c(=O)c(C(=O)O)cn(C4CC4)c3c2F)CC1 | 0.025 µg/mL (≈ 0.0628 µM) | 0.2 µg/mL (≈ 0.503 µM) | 0.78 µg/mL (≈ 1.96 µM) | – | – | – | – | – | – | – | – | – | – | – | –
